Laboratory results taken from ChEMBL document CHEMBL4028918, “7-Phenoxy-Substituted 3,4-Dihydro-2H-1,2,4-benzothiadiazine 1,1-Dioxides as Positive Allosteric Modulators of α-Amino-3-hydroxy-5-methyl-4-isoxazolepropionic Acid (AMPA) Receptors with Nanomolar Potency” (J Med Chem, 2018).
pEC50: −log10 of the molar value. The source made the active and inactive calls. The calls are words filed in the database; no cut-off is given here.

Assays:
[1] = species on record: Rattus norvegicus; assay: Induction of dimerization of rat N-terminal His-tagged GluA2-LBD-N775S mutant expressed in Escherichia coli Origami B (DE3) assessed as intrinsic binding constant by small-angle X-ray scattering method
How it was run: (§1)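 1 μL modulator in DMSO was added to 29 μL protein. Samples were held at 4 °C and read on the CHESS G1 beamline, three replicates averaged, with buffer subtraction.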

[2] = target: Glutamate receptor 2 (Homo sapiens, UniProt P42262); assay: Positive allosteric modulation of GluA2 (Q) flop isoform (unknown origin) expressed in HEK293 cells assessed as potentiation of glutamate-evoked calcium flux by fluo-4/AM dye-based fluorescence assay; format: cell-based; details: for pEC50: read-out: EC50
Sequence of Glutamate receptor 2 (P42262 whole entry, the tested form may be a part, canonical isoform): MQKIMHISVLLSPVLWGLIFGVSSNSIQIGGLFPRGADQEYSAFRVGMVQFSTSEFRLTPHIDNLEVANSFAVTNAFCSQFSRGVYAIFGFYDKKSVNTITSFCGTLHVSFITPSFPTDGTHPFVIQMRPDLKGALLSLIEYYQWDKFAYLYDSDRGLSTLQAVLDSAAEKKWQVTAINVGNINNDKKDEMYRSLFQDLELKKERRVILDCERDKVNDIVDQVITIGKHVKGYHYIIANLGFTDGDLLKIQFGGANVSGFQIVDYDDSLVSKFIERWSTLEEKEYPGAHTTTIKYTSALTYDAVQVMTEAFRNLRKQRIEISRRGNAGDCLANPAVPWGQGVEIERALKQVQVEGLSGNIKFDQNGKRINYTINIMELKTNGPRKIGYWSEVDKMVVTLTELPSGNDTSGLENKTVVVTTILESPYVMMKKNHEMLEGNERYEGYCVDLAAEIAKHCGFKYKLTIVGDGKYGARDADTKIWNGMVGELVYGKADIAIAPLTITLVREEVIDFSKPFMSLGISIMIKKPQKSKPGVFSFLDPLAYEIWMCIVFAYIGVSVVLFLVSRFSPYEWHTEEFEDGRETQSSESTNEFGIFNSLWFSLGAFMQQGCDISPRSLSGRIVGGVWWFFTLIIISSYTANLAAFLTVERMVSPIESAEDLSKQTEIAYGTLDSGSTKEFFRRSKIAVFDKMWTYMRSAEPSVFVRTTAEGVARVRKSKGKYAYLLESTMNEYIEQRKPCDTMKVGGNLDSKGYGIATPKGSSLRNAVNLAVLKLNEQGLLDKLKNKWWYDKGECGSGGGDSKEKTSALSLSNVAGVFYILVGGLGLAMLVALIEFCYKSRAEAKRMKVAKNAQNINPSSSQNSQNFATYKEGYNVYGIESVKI

[3] = species on record: Rattus norvegicus; assay: Induction of dimerization of rat N-terminal His-tagged/15N-labeled GluA2-LBD-N775S mutant expressed in Escherichia coli Origami B (DE3) at 90 uM by NMR spectroscopy
[4] = species on record: Rattus norvegicus; assay: Induction of dimerization of rat N-terminal His-tagged GluA2-LBD-N775S mutant expressed in Escherichia coli Origami B (DE3) assessed as dimerization constant by small-angle X-ray scattering method; how it was run: as §1

| pEC50 [2] | Structure (SMILES) | further results |
| --- | --- | --- |
| 6.09 | O=S1(=O)NCN(C2CC2)c2ccc(F)cc21 | K [1]: 9 ×10⁻⁷ M |
| 5.50 | Cc1ccc(Oc2ccc3c(c2)S(=O)(=O)NCN3C2CC2)cc1 |  |
| 5.12 | CN1CNS(=O)(=O)c2cc(Oc3ccccc3)ccc21 |  |
| 5.74 | COc1ccc(Oc2ccc3c(c2)S(=O)(=O)NCN3C2CC2)cc1 |  |
| 4.69 | O=S1(=O)NCN(CCF)c2ccc(Cl)cc21 | K [1]: 2 ×10⁻⁶ M |
| 6.43 | COc1cccc(Oc2ccc3c(c2)S(=O)(=O)NCN3C)c1 |  |
|  | Cc1ccccc1Oc1ccc2c(c1)S(=O)(=O)NCN2C | EC50 ([2]; read-out: pEC50 (converted)): > 10000 nM |
| 6.02 | Cc1ccc(Oc2ccc3c(c2)S(=O)(=O)NCN3C)cc1 |  |
| 4.81 | Cc1ccccc1Oc1ccc2c(c1)S(=O)(=O)NCN2C1CC1 |  |
| 5.23 | COc1ccc(Oc2ccc3c(c2)S(=O)(=O)NCN3C)cc1 |  |
| 8.70 | COc1cccc(Oc2ccc3c(c2)S(=O)(=O)NCN3C2CC2)c1 | Activity [3]: Active; K [4]: 32 mM; K [1]: 5 ×10⁻¹¹ M |
| 6.41 | Cc1cccc(Oc2ccc3c(c2)S(=O)(=O)NCN3C)c1 |  |
| 6.15 | O=S1(=O)NCN(C2CC2)c2ccc(Oc3ccccc3)cc21 |  |
| 6.35 | N#Cc1cccc(Oc2ccc3c(c2)S(=O)(=O)NCN3C2CC2)c1 |  |
| 7.30 | Cc1cccc(Oc2ccc3c(c2)S(=O)(=O)NCN3C2CC2)c1 |  |
| 4.81 | COc1ccccc1Oc1ccc2c(c1)S(=O)(=O)NCN2C1CC1 |  |
| < 5.00 | COc1ccccc1Oc1ccc2c(c1)S(=O)(=O)NCN2C |  |
| 4.73 | CC1N(C)c2ccc(Cl)cc2S(=O)(=O)N1C (stereo not drawn) |  |
